Experiment [1] has as its target T1, Prostaglandin G/H synthase 2 (Homo sapiens) (UniProt P35354).
T1 sequence (whole entry): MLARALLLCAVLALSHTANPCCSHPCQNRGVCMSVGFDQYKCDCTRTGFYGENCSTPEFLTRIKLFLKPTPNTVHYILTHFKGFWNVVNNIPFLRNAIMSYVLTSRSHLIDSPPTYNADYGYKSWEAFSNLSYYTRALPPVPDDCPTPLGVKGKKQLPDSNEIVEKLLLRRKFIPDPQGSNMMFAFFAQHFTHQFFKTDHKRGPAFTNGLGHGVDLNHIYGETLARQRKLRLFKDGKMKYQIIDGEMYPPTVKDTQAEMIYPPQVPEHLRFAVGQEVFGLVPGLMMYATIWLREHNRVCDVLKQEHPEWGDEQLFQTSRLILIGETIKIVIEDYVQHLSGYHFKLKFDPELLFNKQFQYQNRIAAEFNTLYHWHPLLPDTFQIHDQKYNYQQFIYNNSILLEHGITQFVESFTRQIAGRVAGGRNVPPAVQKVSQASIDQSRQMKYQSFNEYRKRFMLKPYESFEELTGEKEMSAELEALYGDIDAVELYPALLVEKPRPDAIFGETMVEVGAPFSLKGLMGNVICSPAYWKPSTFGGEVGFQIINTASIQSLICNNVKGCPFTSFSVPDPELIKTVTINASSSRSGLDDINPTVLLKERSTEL
Put plainly: Inhibition of recombinant human COX2 using arachidonic acid/2-AG as substrate after 5 mins. The procedure, abridged:
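Oxygen-electrode assay at room temperature in 0.1 M Tris-HCl, pH 7.4, with 1 µM haematin, 2 mM phenol, 5 mM EDTA and 10 µM (final) arachidonic acid or 2-AG. Compound in EtOH was added and a 5 min baseline recorded. The reaction was started with ovine COX-1 or human recombinant COX-2 (200 U), and oxygen consumption was read in 10 s blocks. Means ± SEM, n = 3-4.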

Experiment [2] has as its target T2, Fatty-acid amide hydrolase 1 (Rattus norvegicus) (UniProt P97612).
T2 sequence (whole entry): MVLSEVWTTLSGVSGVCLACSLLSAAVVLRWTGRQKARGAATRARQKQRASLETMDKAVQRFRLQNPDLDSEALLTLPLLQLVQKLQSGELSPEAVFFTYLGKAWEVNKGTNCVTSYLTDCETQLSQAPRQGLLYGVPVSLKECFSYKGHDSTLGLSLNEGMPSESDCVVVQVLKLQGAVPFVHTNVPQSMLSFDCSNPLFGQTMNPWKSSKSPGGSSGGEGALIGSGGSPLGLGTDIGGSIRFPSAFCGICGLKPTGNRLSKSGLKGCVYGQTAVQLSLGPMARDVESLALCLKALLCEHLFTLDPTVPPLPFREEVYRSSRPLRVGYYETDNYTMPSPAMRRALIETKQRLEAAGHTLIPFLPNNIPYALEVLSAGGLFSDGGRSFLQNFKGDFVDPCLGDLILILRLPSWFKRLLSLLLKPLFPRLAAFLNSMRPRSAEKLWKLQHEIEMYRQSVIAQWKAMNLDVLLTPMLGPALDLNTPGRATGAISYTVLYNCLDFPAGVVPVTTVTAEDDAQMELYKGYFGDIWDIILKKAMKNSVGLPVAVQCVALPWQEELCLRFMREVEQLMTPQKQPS
As to the kind of experiment: Inhibition of rat brain FAAH at 0.3 to 100 uM using [3H]AEA as substrate after 10 mins by liquid scintillation counting analysis relative to control. The procedure, abridged:
(§1)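 Rat (Wistar or Sprague-Dawley) brain homogenate without cerebella, washed and pre-incubated 15 min at 37 °C to clear endogenous substrate. Compound (in ethanol or DMSO) was mixed with 1 µg protein on ice in 10 mM Tris-HCl, 1 mM EDTA, pH 7.4. Reaction used 0.5 µM [3H]AEA with fatty acid-free BSA for 10 min at 37 °C. It was stopped with charcoal/HCl, and supernatant tritium was counted. ≥5 half-log concentrations, ≥3 experiments; maximum inhibition = 100 − fitted bottom.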

Experiment [3] deals with T3, Fatty-acid amide hydrolase 1 (Rattus norvegicus, UniProt P97612).
T3 sequence (P97612 whole entry): T2 sequence (whole entry)
As to the kind of experiment: Inhibition of rat brain FAAH using [3H]AEA as substrate after 10 mins by liquid scintillation counting analysis. The method, boiled down: as §1

Experiment [4] has as its target T2, Fatty-acid amide hydrolase 1 (Rattus norvegicus). Put plainly: Reversible inhibition of rat brain FAAH at 0.03 to 1 uM using [3H]AEA as substrate preincubated for 60 mins followed by substrate addition by liquid scintillation counting analysis. The procedure, abridged: (§2)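 Rat brain homogenate at 20-fold normal strength was preincubated with vehicle or compound for 60 min, then diluted 20-fold and assayed with [3H]AEA for 10 min at 37 °C. In parallel, compound was added to vehicle-preincubated aliquots at the post-dilution free concentrations and at the undiluted final concentrations. Tritium was counted after charcoal separation.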

In experiment [5] the target is T4, Fatty-acid amide hydrolase 1 (Mus musculus, UniProt O08914).
T4 sequence (O08914 whole entry): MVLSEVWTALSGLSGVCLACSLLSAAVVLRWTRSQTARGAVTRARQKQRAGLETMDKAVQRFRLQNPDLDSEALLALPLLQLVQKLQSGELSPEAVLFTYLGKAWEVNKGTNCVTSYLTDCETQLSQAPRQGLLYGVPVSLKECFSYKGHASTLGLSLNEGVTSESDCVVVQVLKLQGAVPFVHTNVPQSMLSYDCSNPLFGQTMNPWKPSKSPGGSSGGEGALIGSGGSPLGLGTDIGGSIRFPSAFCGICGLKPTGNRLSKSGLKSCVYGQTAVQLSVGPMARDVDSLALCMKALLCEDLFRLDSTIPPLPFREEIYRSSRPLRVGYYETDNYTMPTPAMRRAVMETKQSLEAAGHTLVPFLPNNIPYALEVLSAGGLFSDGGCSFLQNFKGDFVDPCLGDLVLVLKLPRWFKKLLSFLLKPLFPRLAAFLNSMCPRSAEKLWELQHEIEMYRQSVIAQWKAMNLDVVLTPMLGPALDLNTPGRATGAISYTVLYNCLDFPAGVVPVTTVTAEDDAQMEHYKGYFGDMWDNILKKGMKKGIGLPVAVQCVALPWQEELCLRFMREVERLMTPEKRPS
As to the kind of experiment: Mixed-type inhibition of B6CBAF1/J mouse brain FAAH using [3H]AEA as substrate after 10 mins by Dixon plot analysis. The method, boiled down:
(§3)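 Kinetic study in brain homogenate from male B6CBAF1/J mice (0.3 µg protein per assay). [3H]AEA hydrolysis ran for 10 min at 37 °C in Tris-EDTA buffer, pH 7.4, with the AEA:fatty acid-free BSA ratio held at 1:~4.5. Products were separated on charcoal and counted by scintillation. Competitive, mixed-type and non-competitive fits were compared by Akaike's criterion.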

Experiment [6] deals with T5, Fatty-acid amide hydrolase 1 (Mus musculus) (UniProt O08914).
T5 sequence (whole entry): T4 sequence (O08914 whole entry)
Put plainly: Inhibition of B6CBAF1/J mouse brain FAAH using [3H]AEA as substrate after 10 mins in presence of N-(3-Chloropyridin-2-yl)-2-(4-((2-(trifluoromethyl)pyridin-4-yl)amino)phenyl)propanamide by Dixon plot analysis. The method, boiled down:
as §3

The target in experiment [7] is T2, Fatty-acid amide hydrolase 1 (Rattus norvegicus). Put plainly: Reversible inhibition of rat brain FAAH at 0.2 to 2 uM using [3H]AEA as substrate preincubated for 60 mins followed by substrate addition by liquid scintillation counting analysis. The procedure, abridged:
as §2

Active and inactive are the calls of the source.

The term Ki denotes a measure of affinity in units of concentration, obtained from inhibition or displacement. A higher Ki goes with lower affinity. For `CC(C(=O)Nc1ncccc1Cl)c1ccc(Nc2ccnc(C(F)(F)F)c2)cc1` (stereo not drawn), the inhibition entry in experiment [1] was “inactive”. In addition, the Imax in experiment [2] is 100%. For the same compound, the values for the IC50 in experiment [3] (read-out: IC50) and in experiment [3] (read-out: pIC50 (converted)) were 58 nM and 57.5 nM, respectively. In experiment [4], the inhibition result was “Active”. In addition, the inhibition constant Ki in experiment [5] is 3000 nM.

For `Cc1cccnc1NC(=O)C(C)c1ccc(Nc2ccnc(C(F)(F)F)c2)cc1` (stereo not drawn), in experiment [1], the inhibition result was “inactive”. For the same compound, in experiment [2], the Imax stood at 100%. For the same compound, the IC50 was 590 nM in experiment [3] (read-out: IC50) and 589 nM in experiment [3] (read-out: pIC50 (converted)). The inhibition result in experiment [6] and in experiment [7] was “Active” each time. In experiment [5], this compound returned a Ki of 6300 nM.

For the origin of these results see ChEMBL document CHEMBL4138113, “Novel propanamides as fatty acid amide hydrolase inhibitors” (Eur J Med Chem, 2017).
